High-throughput results (PubChem BioAssay)
Compounds with a hit are over-represented: about 2.4% of the library has one in this group of screens.
sPLA2-III inh = Blocks human group III sPLA2 activity; QFRET BODIPY PC-A2 liposome hydrolysis, fluorescence; inhibition, % at 12.2 µM; hit rate 0.56% among 370,000; AID 743126;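 active means inhibition above mean plus 3 SD of compounds lying within the high and low control bounds, cut at about 19% in these data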;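 further: 0% = median of test compound wells and 100% = no enzyme DMSO wells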
Target sequence (Q9NZ20 whole entry, looked up): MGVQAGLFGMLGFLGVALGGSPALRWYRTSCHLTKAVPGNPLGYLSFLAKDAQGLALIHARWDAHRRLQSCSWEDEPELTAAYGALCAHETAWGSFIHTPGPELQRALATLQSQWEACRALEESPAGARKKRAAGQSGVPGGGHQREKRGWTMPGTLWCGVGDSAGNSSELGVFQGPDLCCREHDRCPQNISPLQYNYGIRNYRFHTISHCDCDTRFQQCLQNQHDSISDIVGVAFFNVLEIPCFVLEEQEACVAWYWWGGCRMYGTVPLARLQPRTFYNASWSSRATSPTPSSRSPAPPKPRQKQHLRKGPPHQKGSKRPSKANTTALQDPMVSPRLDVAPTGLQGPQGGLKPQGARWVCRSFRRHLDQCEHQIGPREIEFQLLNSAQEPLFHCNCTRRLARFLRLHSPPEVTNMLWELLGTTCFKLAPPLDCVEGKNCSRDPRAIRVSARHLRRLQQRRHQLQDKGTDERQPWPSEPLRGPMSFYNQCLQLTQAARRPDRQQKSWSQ
PfM18AAP inh = blocks P. falciparum M18 aspartyl aminopeptidase; recombinant PfM18AAP, H-Glu-NHMec fluorogenic cleavage; inhibition, % at 7.35 µM; hit rate 1.2% among 290,000;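 active means inhibition above the campaign mean inhibition over all tested compounds plus 3 SD, cut at about 28% in these data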;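 further: 0% = plate median of test compound wells and 100% = 2 mM ZnCl2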
IMP-1 inh-1 = blocks Pseudomonas aeruginosa IMP-1 metallo-beta-lactamase; hit rate 0.45% among 290,000; inhibition, % at 5.6 µM; purified IMP-1, nitrocefin hydrolysis, epi-absorbance fluorescence;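 active means inhibition above the mean plus 3 SD of all compounds in the same screening run, cut at about 4.5% in these data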;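 further: 0% = IMP-1 with DMSO and 100% = DMSO wells lacking enzyme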
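Assay system: purified IMP-1; Quantity: IMP-1 0.2 nM before substrate addition; Medium: HEPES buffer pH 7.1 with ZnSO4 and Brij 35; Incubation: 15 min enzyme–compound preincubation, then 25 min nitrocefin reaction, 25 °C; Signal: fluorescence quenching readout, ex 480/em 530 nm; Controls: DMSO with and without IMP-1; Repeats: singlicate testing.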
VIM-2 inhibitor = inhibitors of Pseudomonas aeruginosa VIM-2 metallo-beta-lactamase | purified VIM-2, nitrocefin hydrolysis, epi-absorbance fluorescence | AID 1527 | inhibition, % at 5.6 µM | hit rate 0.89% among 290,000;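 active means inhibition above the mean of all tested compounds plus 3 SD, cutoff set per screening run, cut at about 7.5% in these data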;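 further: red hydrolysis product quenches plate fluorescence so inhibitors raise well fluorescence; 0% = enzyme with DMSO and 100% = DMSO without enzyme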
IMP-1 inh-2 = selectivity counter-screen for VIM-2 inhibitors: IMP-1 metallo-beta-lactamase inhibitors. purified IMP-1, nitrocefin hydrolysis, epi-absorbance fluorescence. shares compounds with VIM-2 inhibitor. inhibition, % at 5.6 µM. 1,300 tested, under 10 active. AID 1856; call rule not given here;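 further: 0% = enzyme with vehicle and 100% = vehicle without enzyme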
VIM-2 FRET inh = VIM-2 FRET inhibition, artifact counter-screen | shares compounds with VIM-2 inhibitor | purified VIM-2, CCF2 FRET substrate hydrolysis | inhibition, % at 5.6 µM | hit rate 23% among 1,300 | AID 1857;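 active means inhibition above the mean of all tested compounds plus 3 SD, cut at about 19% in these data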;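 further: 0% = VIM-2 plus DMSO and 100% = no enzyme wells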
TEM-1 inh = TEM-1 inhibition, counter-screen for VIM-2 inhibitors; shares compounds with VIM-2 inhibitor; Purified TEM-1, nitrocefin hydrolysis, epi-absorbance fluorescence; inhibition, % at 5.6 µM; hit rate 3% among 1,300; AID 1866;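 active means inhibition above that campaign's mean inhibition plus 3 SD, cut at about 0.46% in these data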;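 further: 0% = TEM-1 with DMSO and 100% = TEM-1 with 100 µM potassium clavulanate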
Target sequence (P62593 whole entry, looked up): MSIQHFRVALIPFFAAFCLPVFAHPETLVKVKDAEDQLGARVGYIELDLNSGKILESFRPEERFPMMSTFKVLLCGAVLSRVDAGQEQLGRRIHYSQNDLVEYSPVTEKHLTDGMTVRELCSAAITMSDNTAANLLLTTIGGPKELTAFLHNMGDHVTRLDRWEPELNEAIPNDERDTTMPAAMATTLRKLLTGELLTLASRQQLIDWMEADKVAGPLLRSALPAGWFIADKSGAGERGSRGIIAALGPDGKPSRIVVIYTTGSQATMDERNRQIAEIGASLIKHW
VIM-2 inh conf = confirmation of P. aeruginosa VIM-2 metallo-beta-lactamase inhibitors | shares compounds with VIM-2 inhibitor | purified VIM-2, nitrocefin hydrolysis, epi-absorbance | inhibition, % at 5.6 µM | hit rate 96% among 1,300;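 active means inhibition of the VIM-2 beta-lactamase enzyme above about 11% from the earlier first-round screen, limit read from the data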;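 further: 0% = VIM-2 with DMSO and 100% = buffer wells without enzyme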
Numbers without * were called inactive; . = not tested or not shown.

SMILES	sPLA2-III inh	PfM18AAP inh	IMP-1 inh-1	VIM-2 inhibitor	IMP-1 inh-2	VIM-2 FRET inh	TEM-1 inh	VIM-2 inh conf
CC(C)Nc1ncnc2c1ncn2[C@H]1CN(Cc2ccccc2)C[C@@H](CO)O1	1.8	.	.	.	.	.	.	.
C/C(=N\Nc1nc(C)cc(C)n1)c1ccc(N2CCOCC2)cc1	2.1	8.7	-3.4	-1.0	.	.	.	.
CC1(c2nnnn2Cc2ccccc2)CCC(=O)N1CCc1ccccc1F (stereo not given)	11.3	.	.	.	.	.	.	.
COc1cc2nc(NCCCN3CCN(C)CC3)n3nc(-c4ccccc4)nc3c2cc1OC	-14.3	-3.6	-4.4	27.6*	-3.0	0.0	-5.8	47.7*
O=C(O)C1CCN(C(=O)COc2ccc3c4c(c(=O)oc3c2)CCCC4)CC1	6.5	-17.5	0.0	0.5	.	.	.	.
CCCc1ccc(OCC(O)CN2CCN(c3ccccn3)CC2)cc1 (stereo not given)	-0.4	1.1	-2.9	-1.1	.	.	.	.
COc1ccc2nc(-c3ccc(CN4CCC5(CC4)CNc4ccccc45)cc3)c(-c3ccccc3)nc2c1	6.9	.	.	.	.	.	.	.
CCc1cc(=O)oc2cc(C)cc(OCC(=O)NCc3ccncc3)c12	0.6	-7.2	-1.2	20.3*	-2.2	-3.1	-5.9	30.4*
COc1ccccc1CN(C)C(=O)C1CCCN(c2nc3ccccc3o2)C1 (stereo not given)	-5.7	.	.	.	.	.	.	.
Cc1cc(N2CCN(C(=O)Oc3ccc(-c4ccccc4)cc3)CC2)c2ccccc2n1	-2.0	.	.	.	.	.	.	.
Cc1nnc2c3ccccc3c(-c3cccs3)nn12	-2.2	-1.5	-2.3	28.4*	-3.4	1.0	-5.2	39.7*
Cc1ccc2nc3c(c(Nc4ccc5c(c4)OCCO5)c2c1)CCC3	3.4	11.8	-3.4	15.5*	-4.1	-1.7	-7.1	30.5*
Cc1nc(N2CCOCC2)c2oc3ccccc3c2n1	1.0	-1.4	-0.8	18.5*	-2.8	-4.5	-3.7	33.8*
CCN1CCN(c2ccc(N=Cc3ccc(O)cc3O)cc2)CC1	-2.5	-4.1	-5.5	27.2*	-7.0	-3.2	-9.9	45.1*
COC(=O)c1cc(Nc2cc(C)nc3ncnn23)cc(C(=O)OC)c1	0.3	4.5	-3.0	14.6*	-4.7	3.3	-4.6	34.7*
CCOC(=O)c1c(-c2ccccc2)oc2ccc(OCC(O)CNCCN(C)C)cc12 (stereo not given)	-7.8	-1.2	1.1	25.1*	-3.2	20.0*	-6.2	38.1*
Cn1c(=O)c2sccc2n2c(CCCC(=O)N3CCN(c4ccccn4)CC3)nnc12	2.7	-14.1	-3.6	13.1*	-2.8	-1.1	-5.9	19.7*
CCCc1nnn(S(=O)(=O)c2ccc([N+](=O)[O-])cc2)c1CCC	9.7	.	.	.	.	.	.	.
COc1cc(-c2noc(C)c2C#Cc2nccn2C)cc(OC)c1OC	-4.4	-5.9	-2.5	29.6*	-1.8	-15.1	-0.8	45.9*
O=C(CSc1nnc(NC(=O)c2ccccc2[N+](=O)[O-])s1)NCC1CCCO1 (stereo not given)	4.3	1.8	-1.8	19.2*	-3.3	34.7*	-6.1	23.0*
COc1ccc2nc(SCC(=O)N3CCN(c4ccc(F)cc4)CC3)c(C#N)cc2c1	-7.9	0.1	-2.1	15.2*	-3.6	12.6	-5.8	41.9*
CCN(c1ccccc1)S(=O)(=O)c1ccc(NN)nc1	-11.1	.	.	.	.	.	.	.
Cc1cccn2c(=O)c3cc(C(=O)NCCN4CCOCC4)n(C)c3nc12	1.6	4.3	-1.1	19.2*	-2.6	-2.0	-7.6	28.0*
O=C(CBr)Nc1c2c(nn1-c1ccccc1)CSC2	-6.5	-14.0	-3.1	-3.0	.	.	.	.
CC(=O)c1ccc(Nc2nc(-c3cccnc3)cs2)cc1	3.0	1.1	-3.2	14.2*	-2.8	-3.5	-7.5	15.4*
SMILES	sPLA2-III inh	PfM18AAP inh	IMP-1 inh-1	VIM-2 inhibitor	IMP-1 inh-2	VIM-2 FRET inh	TEM-1 inh	VIM-2 inh conf
CC(=O)NNc1nc(-c2ccccc2)cs1	4.4	22.7	-3.1	-1.9	.	.	.	.
Cc1ccc2c(c1)c(N=NC(N)=O)c(O)n2C	-1.3	10.6	0.7	12.6*	-3.5	-3.4	-4.4	18.6*
CN1CCN(c2ccc(NC(=S)NC(=O)c3cccc4ccccc34)cc2)CC1	3.4	-7.1	0.8	19.6*	-2.5	-7.6	-6.2	29.2*
CCCOc1ccc(CNC(=O)c2ccc3c(c2)N(CC)CCS3)cc1	5.5	3.5	-0.7	-2.6	.	.	.	.
O=C(Nc1ccc(F)cc1)OCCN1C(=O)CCC12CCC(c1ccc(Cl)cc1)CC2 (stereo not given)	4.9	.	.	.	.	.	.	.
CCOc1cc2nc(-c3ccc(OC)c(OC)c3)nc(NCCCN3CCOCC3)c2cc1OC	-6.4	-10.1	0.3	26.2*	-3.7	3.2	-6.8	49.3*
CCN1CCN(c2ccc(NC(=O)COc3ccccc3Cl)cc2)CC1	0.3	-2.0	-1.7	13.6*	-2.7	-0.5	-8.0	30.8*
Cc1ccc(CNC(=O)CCS(=O)(=O)c2ccc(Br)cc2)cc1	-1.1	4.2	-1.9	-2.0	.	.	.	.
Cc1sc2ncnc(NCCc3ccc(S(N)(=O)=O)cc3)c2c1C	-8.5	-3.7	-6.0	18.5*	-3.1	-4.7	-7.3	16.4*
C/C(=N\NC(=O)c1ccccc1O)C1C(=O)c2ccccc2C1=O	-10.4	19.0	-4.7	-6.0	.	.	.	.
COc1ccc(-c2cc(C(F)(F)F)nc(N3CCN(C)CC3)n2)cc1	-4.1	-22.6	-4.3	17.4*	-2.2	36.1*	-7.5	25.1*
COc1cc2c(cc1OC)C(c1ccc(-c3ccccc3Cl)o1)=NCC2	-11.5	1.5	-0.5	19.4*	-2.3	7.5	-5.4	28.1*
C#Cc1cccc(OC[C@@H](O)CN2CCC(C(O)(c3ccccc3)c3ccccc3)CC2)c1	-19.4	.	.	.	.	.	.	.
CN1CCN(c2ccc(-c3ccc4ccccc4n3)cc2)CC1	-14.7	4.2	-1.9	68.2*	-2.1	2.9	-5.0	80.8*
COc1ccc(Nc2nc(-c3ccccc3)nc3ccccc23)cc1	-13.5	-4.5	-1.3	-0.3	.	.	.	.
CCOC(=O)Cc1csc(NC(=O)c2cc(C)c(C)s2)n1	-7.9	.	.	.	.	.	.	.
Cc1ccc(CCN2CC(C(=O)NCCN(C)C)CC2=O)cc1 (stereo not given)	0.3	-4.9	-1.3	-4.0	.	.	.	.
CCOc1ccc(C(=O)CN2CCN(S(=O)(=O)c3ccc(F)cc3)CC2)cc1	-7.3	-4.6	-2.1	-1.4	.	.	.	.
Cc1nc(S/C(=C\c2ccc(-c3ccc(C(=O)O)c(Cl)c3)o2)C(=O)O)n[nH]1	-15.2	24.9	-4.8	16.2*	-5.8	17.5*	-6.8	16.8*
O=C(NCCN1CCOCC1)c1cccn2c(=O)c3c4c(sc3nc12)CCCC4	.	0.7	-1.1	16.8*	-3.4	-0.7	-7.6	47.0*
COc1ccccc1C=NNC(=O)CSc1nc2ccccc2n1Cc1ccc(Cl)cc1	-10.2	.	.	.	.	.	.	.
